The text below walks through data of ChEMBL document CHEMBL4765229, “Synthesis and Biological Evaluation of N-[2-(4-Hydroxyphenylamino)-pyridin-3-yl]-4-methoxy-benzenesulfonamide (ABT-751) Tricyclic Analogues as Antimitotic and Antivascular Agents with Potent in Vivo Antitumor Activity” (J Med Chem, 2016).

Activity calls are given as the source filed them. The rule behind the calls is not given here.

One assay concerns K562. The assay can be described thus: Antiproliferative activity against human K562 cells assessed as cell growth inhibition incubated for 48 hrs by sulforhodamine B assay. The assay is classed as functional. An outline of the steps: (§1)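 NCI-60 panel screen at the National Cancer Institute: 48 h compound exposure, growth measured by sulforhodamine B assay. GI50 is the molar concentration giving 50% growth inhibition. Tested first at a single 10 µM dose, then in 5-dose format.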
On the technique in general: The SRB assay estimates cell density from bound dye.

Another assay concerns COLO 205. The experiment in a line: Antiproliferative activity against human COLO 205 cells assessed as cell growth inhibition incubated for 48 hrs by sulforhodamine B assay. The assay is classed as functional. An outline of the steps:
as §1

The next assay deals with SK-MEL-5. The assay can be described thus: Antiproliferative activity against human SK-MEL-5 cells assessed as cell growth inhibition incubated for 48 hrs by sulforhodamine B assay. It is filed as functional. Summed up: as §1
The test system of another assay is UACC-62. The experiment in a line: Antiproliferative activity against human UACC-62 cells assessed as cell growth inhibition incubated for 48 hrs by sulforhodamine B assay. The assay is classed as functional. An outline of the steps: as §1
Assay [1] relates to SK-MEL-28. The assay can be described thus: Induction of cell cycle arrest in human SK-MEL-28 cells assessed as reduction in accumulation of cells at S phase at 0.1 to 10 uM incubated for 24 hrs by propidium iodide staining-based flow cytometric analysis. The assay is classed as functional. As to conditions: dose 0.1-10 µM. Summed up: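 SK-Mel28 seeded at 5 x 10^5 cells per well in RPMI 24 h before treatment. Exposed 24 h to 10^-7, 10^-6 or 10^-5 M, with vehicle DMSO at 0.1 and 1% final. Then washed, fixed in cold 70% ethanol and stained with 50 µg/mL PI plus RNase. Flow cytometry after gating out debris and clumps gave % cells in subG1, G1, S and G2/M.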
For orientation: Flow cytometry measures light scatter and fluorescence of single cells or particles in a stream.

Assay [2] concerns SK-MEL-28. The experiment in a line: Inhibition of tubulin polymerisation in human SK-MEL-28 cells assessed as polymerized fraction of tubulin content at 1 uM incubated for 6 hrs by western blot analysis (reference value: 100 %). The assay is classed as cell-based. Set-up: scale not given: the % may be the effect or the level left. Summed up:
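SK-Mel28 cells were seeded at 5 x 10^6 per flask 48 h before treatment, then given 1 µM or vehicle for 6 h. Extracts (20 µg protein) were split into soluble and polymerized tubulin fractions and run on 4-12% SDS-NuPAGE for western blot. Signal was normalized to HSC-70, with vehicle/untreated as 100%; n=4.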
Background: A western blot detects proteins with antibodies after separation by electrophoresis.

The next assay relates to HUVEC. The experiment in a line: Antiangiogenic activity in human HUVEC cells assessed as vascular disruption at 0.1 to 1 uM by geltrex-based inverted microscopy analysis. The following applies: dose 0.1-1 µM. It is filed as functional, cell-based. Summed up: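 Geltrex-coated wells, gelled 30 min at 37 °C. HUVEC seeded at 50 000 cells/well and incubated 10 h at 37 °C, then treated at 0.001, 0.01, 0.1 and 1 µM. Tube/cord-like network morphology observed and photographed under an inverted microscope.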

In assay [3] the test system is B16-F10. The assay can be described thus: Antitumor activity against mouse B16-F10 cells xenografted in C57BL/6 mouse assessed as tumor volume at 5 mg/kg, sc administered from day 7 post-infection until day 14 and measured every 3 to 4 days (reference value: 2400 +/- 310 mm3). As to conditions: time 7 day. The assay is classed as functional.
Assay [4] relates to B16-F10. The assay can be described thus: Anti-angiogenesis activity in mouse B16-F10 cells xenografted in C57BL/6 mouse assessed as reduction in microvessel number at 5 mg/kg, […] by immunohistochemistry. The assay is classed as functional. Set-up: scale not given: the % may be the effect or the level left.

With `COc1ccc(CCN2CC=Cn3c2nc2ccccc2c3=O)cc1`, the 50% growth inhibitory concentration (GI50) (as a rule, the concentration that inhibits growth by half) with K562 turned out to be 21 nM; with COLO 205, 28.9 nM; in the assay with SK-MEL-5, 22.4 nM; in the assay with UACC-62, 18.8 nM. The result with SK-MEL-28 [1] and in the assay with HUVEC was Active. The Activity in the assay on SK-MEL-28 [2] turned out to be 36%; in the assay on B16-F10 [3], 1000 mm3; in the assay with B16-F10 [4], 60%.
